The values that follow come from ChEMBL document CHEMBL4028906, “Allosteric Inhibitors of SHP2 with Therapeutic Potential for Cancer Treatment” (J Med Chem, 2017).

The structures appear in SMILES notation. Calls of active or inactive are those of the source. The rule behind the calls is not given here.

A word on the IC50: it is the concentration that gives 50% inhibition. The term half-life denotes how long it takes for the measured level to halve. What is called bioavailability is the share of a dose that reaches the circulation, judged against a reference dose that is usually intravenous. The low end stands for poor availability, the high end for good availability.

For data set [1], the target named is Tyrosine-protein phosphatase non-receptor type 2 (Homo sapiens, UniProt P17706). The data set is described as follows: Inhibition of TC-PTP (unknown origin) expressed in Escherichia coli BL21(DE3) using DIFMUP as substrate preincubated for 20 mins followed by substrate addition measured after 20 mins by phosphatase assay. An outline of the steps: (§1)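 Phosphatases purified from E. coli and run as for SHP2 E76A: 20 min room-temperature preincubation with compound in 0.1 M sodium acetate pH 5.0, then DIFMUP at each enzyme's Km, 20 min, fluorescence 358/455 nm. Eight 3-fold dilutions in duplicate; IC50 from at least three independent experiments.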

Data set [2] concerns the target Dual specificity protein phosphatase 3 (Homo sapiens, UniProt P51452). The data set can be described thus: Inhibition of VHR (unknown origin) expressed in Escherichia coli BL21(DE3) using DIFMUP as substrate preincubated for 20 mins followed by substrate addition measured after 20 mins by phosphatase assay. An outline of the steps: as §1
For data set [3], the species on record is Homo sapiens. The data set is described as follows: Selectivity ratio of IC50 for MKP3 (unknown origin) expressed in Escherichia coli BL21(DE3) to IC50 for SHP2 E76A mutant (unknown origin) expressed in Escherichia coli BL21(DE3). An outline of the steps:
(§2)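 Ratio of IC50 values from one DIFMUP fluorescence assay (Ex/Em 358/455), room temperature, 0.1 M sodium acetate pH 5.0. His-tagged SHP2 E76A (1.5 nM) or counter-phosphatase purified from E. coli, preincubated 20 min with compound (eight 3-fold dilutions), then DIFMUP added for 20 min. DIFMUP was at Km for each counter-phosphatase. Duplicates; IC50 from at least three independent experiments.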

Data set [4] concerns the target T1, Tyrosine-protein phosphatase non-receptor type 11 (Homo sapiens) (UniProt Q06124).
T1 sequence (whole entry): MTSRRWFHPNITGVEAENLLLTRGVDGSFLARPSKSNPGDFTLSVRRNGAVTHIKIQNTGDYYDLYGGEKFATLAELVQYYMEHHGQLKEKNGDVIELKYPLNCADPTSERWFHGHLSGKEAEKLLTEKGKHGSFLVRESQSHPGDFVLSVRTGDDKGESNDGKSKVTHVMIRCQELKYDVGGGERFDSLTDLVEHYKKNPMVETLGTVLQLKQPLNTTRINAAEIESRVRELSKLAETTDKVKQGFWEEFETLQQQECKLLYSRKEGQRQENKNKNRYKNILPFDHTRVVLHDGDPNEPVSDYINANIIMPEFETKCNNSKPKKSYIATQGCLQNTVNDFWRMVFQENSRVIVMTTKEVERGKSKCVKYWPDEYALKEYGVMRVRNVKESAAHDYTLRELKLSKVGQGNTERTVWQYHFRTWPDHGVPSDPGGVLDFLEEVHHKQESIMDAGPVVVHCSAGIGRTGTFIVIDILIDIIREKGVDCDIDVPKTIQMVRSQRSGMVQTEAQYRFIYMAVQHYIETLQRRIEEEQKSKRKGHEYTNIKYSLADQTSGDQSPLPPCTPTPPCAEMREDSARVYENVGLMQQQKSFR
The data set is described as follows: Allosteric inhibition of SHP2 in human NCI-H661 cells assessed as downregulation of phosphorylated AKT levels at 2.5 to 20 uM after 2 hrs by Western blot analysis. It is filed as cell-based. An outline of the steps:
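NCI-H661 cells in 6-well plates exposed to inhibitor 2 h at 37 °C. RIPA lysates separated by SDS-PAGE, transferred to PVDF, milk-blocked, probed overnight at 4 °C for pERK1/2, ERK1/2, pAKT and AKT. Repeated at least three times.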
A general note: In western blotting, separated proteins are transferred to a membrane and probed.

The target of data set [5] is T1, Tyrosine-protein phosphatase non-receptor type 11 (Homo sapiens). The data set is described as follows: Allosteric inhibition of SHP2 in human NCI-H661 cells assessed as downregulation of ERK1/2 activation at 10 uM after 60 mins by Western blot analysis. It is filed as cell-based. An outline of the steps: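 NCI-H661 cells given 10 µM inhibitor over a time course. Lysates immunoblotted for p-ERK1/2, ERK1/2, p-AKT and AKT. Repeated at least three times.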

For data set [6] the target is unchanged. The data set is described as follows: Inhibition of SHP2 in human SF268 cells assessed as downregulation of YAP-mediated ANKRD1 gene expression ay 10 to 20 uM after 2 hrs by qRT-PCR analysis. It is filed as cell-based. An outline of the steps: (§3)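 SF268 cells exposed to DMSO, 10 μM or 20 μM inhibitor for 2 h. RNA extracted, reverse-transcribed, and CTGF, CYR61, ANKRD1 and YAP mRNA quantified by qPCR; mean±s.d., n=3.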
Background: In qPCR the cycle at which signal appears reflects the starting amount.

The test system of the next data set is SF-268. The data set is described as follows: Effect on YAP gene expression in human SF268 cells at 10 to 20 uM after 2 hrs by qRT-PCR analysis. It is filed as functional, cell-based. An outline of the steps: as §3
The next data set concerns NCI-H1838. The data set is described as follows: Antiproliferative activity against human NCI-H1838 cells at 3 to 6 uM after 2 days by CellTiter-Glo assay. It is filed as functional, cell-based. An outline of the steps: (§4)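 3000 cells/well in 96-well plates, grown overnight, then inhibitor at indicated concentrations for 2 days (48 h). Viability by CellTiter-Glo; mean±s.d., n=3.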
In general terms: In ATP-based viability assays light output follows the ATP content of the culture.

The next data set relates to MDA-MB-468. The data set can be described thus: Antiproliferative activity against human MDA-MB-468 cells at 3 to 6 uM after 2 days by CellTiter-Glo assay. The format is functional, cell-based. An outline of the steps:
as §4

A further data set has as its system KG-1a. The data set can be described thus: Antiproliferative activity against human KG1a cells at 3 to 6 uM after 2 days by CellTiter-Glo assay. The format is functional, cell-based. An outline of the steps:
as §4

In the next data set the test system is NCI-H661. The data set can be described thus: Antiproliferative activity against human NCI-H661 cells at 3 to 6 uM after 2 days by CellTiter-Glo assay. The format is functional, cell-based. An outline of the steps: as §4
A further data set has as its system THP-1. The data set can be described thus: Antiproliferative activity against human THP1 cells at 3 to 6 uM after 2 days by CellTiter-Glo assay. It is filed as functional, cell-based. An outline of the steps:
as §4

The next data set deals with MOLT-4. The data set is described as follows: Antiproliferative activity against human MOLT4 cells at 3 to 6 uM after 2 days by CellTiter-Glo assay. It is filed as functional, cell-based. An outline of the steps:
as §4

For a further data set, the system named is MOLM-13. The data set is described as follows: Antiproliferative activity against human MOLM13 cells at 3 to 6 uM after 2 days by CellTiter-Glo assay. It is filed as functional, cell-based. An outline of the steps:
as §4

Another data set concerns MV4-11. The data set can be described thus: Antiproliferative activity against human MV4-11 cells at 3 to 6 uM after 2 days by CellTiter-Glo assay. It is filed as functional, cell-based. An outline of the steps:
as §4

For another data set, the system named is NCI-H1975. The data set can be described thus: Antiproliferative activity against human NCI-H1975 cells assessed as reduction in colony formation at 2.5 to 10 uM after 2 weeks by soft agar assay. The format is functional, cell-based. An outline of the steps:
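NCI-H1975 cells at 10,000/well in 0.4% agarose over a 1% low-melt agarose base layer (6-well). Inhibitor at varying concentrations, replenished twice weekly. After 2 weeks, colonies stained with iodonitrotetrazolium chloride and counted; mean±s.d., n=3.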

A short description of data set [7]: Half life in nu/nu mouse at 10 mg/kg, po measured up to 24 hrs postdose by LC/MS/MS analysis. It is filed as ADME, organism-based. To be noted: in vivo. An outline of the steps:
(§5)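 Female nu/nu nude mice dosed IV via tail vein at 5 mg/kg or orally at 10 mg/kg. Blood sampled at 0.083, 0.25, 0.5, 1, 2, 4, 8 and 24 h post-dose (orbital sinus, terminal cardiac puncture; EDTA-2K). Plasma separated at 4 °C, precipitated with acetonitrile containing internal standard, quantified by LC/MS/MS.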

Data set [8] is described as follows: Oral bioavailability in nu/nu mouse at 10 mg/kg measured up to 24 hrs postdose by LC/MS/MS analysis. The format is ADME, organism-based. To be noted: in vivo. An outline of the steps:
as §5

The species entered for data set [9] is Homo sapiens. The data set can be described thus: Selectivity ratio of IC50 for VHR (unknown origin) expressed in Escherichia coli BL21(DE3) to IC50 for SHP2 E76A mutant (unknown origin) expressed in Escherichia coli BL21(DE3). An outline of the steps: as §2

Chain of Tyrosine-protein phosphatase non-receptor type 2 (P17706 whole entry): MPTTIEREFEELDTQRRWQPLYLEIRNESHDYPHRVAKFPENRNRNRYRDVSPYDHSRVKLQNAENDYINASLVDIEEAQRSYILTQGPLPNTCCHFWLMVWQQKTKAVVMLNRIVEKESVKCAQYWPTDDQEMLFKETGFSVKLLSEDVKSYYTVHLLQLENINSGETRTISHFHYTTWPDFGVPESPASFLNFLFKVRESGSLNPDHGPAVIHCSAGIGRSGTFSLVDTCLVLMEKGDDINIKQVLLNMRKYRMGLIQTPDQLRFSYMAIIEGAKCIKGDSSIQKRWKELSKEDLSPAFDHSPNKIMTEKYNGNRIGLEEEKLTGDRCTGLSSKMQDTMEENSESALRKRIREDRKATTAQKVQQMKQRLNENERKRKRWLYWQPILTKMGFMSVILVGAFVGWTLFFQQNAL
Chain of Dual specificity protein phosphatase 3 (P51452 whole entry): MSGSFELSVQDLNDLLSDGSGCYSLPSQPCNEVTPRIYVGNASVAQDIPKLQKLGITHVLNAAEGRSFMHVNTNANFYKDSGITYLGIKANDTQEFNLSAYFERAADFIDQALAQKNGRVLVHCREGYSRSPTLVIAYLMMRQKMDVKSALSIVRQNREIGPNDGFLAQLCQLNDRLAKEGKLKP

As to `CC1(N)CCN(c2nc(-c3ccc4cc(Br)ccc4c3)cs2)CC1`, the IC50 in [1] and in [2] was more than 100 µM each time. The Ratio IC50 in the data set listed under Homo sapiens [3] and in the data set filed under Homo sapiens [9] was more than 30 throughout. The inhibition entry in [4], in [5] and in [6] was “Active” throughout. Also, in the data set with SF-268, the outcome was inactive. For the same compound, the result with NCI-H1838, with MDA-MB-468, in the data set with KG-1a, in the data set with NCI-H661, in the data set with THP-1 and in the data set on MOLT-4 was Active. Also, the outcome in the data set with MOLM-13, with MV4-11 and in the data set with NCI-H1975 was Active. The compound further showed a half-life in data set [7] of 13.3 h. Moreover, in [8], the bioavailability amounted to 67%.
